Test results as given in ChEMBL document CHEMBL1125429, “Intriguing structure-activity relations underlie the potent inhibition of HIV protease by norstatine-based peptides” (J Med Chem, 1992).
pIC50, pKi: −log10 of the molar value.

Columns and labels:
[1] = molecular target: T1, Human immunodeficiency virus type 1 protease (Human immunodeficiency virus 1, UniProt Q72874); assay: Inhibitory activity of the Compound was tested against HIV protease enzyme.
Outline: (§1)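 HIV-1 protease from the BRU strain was expressed in a microbial host. Activity was followed as hydrolysis of the octapeptide substrate VSQN-β-naphthylalanine-PIV, using a modified version of Heimbach's method.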

[2] = molecular target: T1, Human immunodeficiency virus type 1 protease; assay: Binding affinity against HIV protease enzyme.(by Dixon analysis); outline: as §1
[3] = molecular target: T1, Human immunodeficiency virus type 1 protease; assay: Inhibitory activity of the Compound was tested against HIV protease enzyme.(value reported by Roche group)
[4] = molecular target: T1, Human immunodeficiency virus type 1 protease; assay: Binding affinity against HIV Protease enzyme.(by Dixon analysis); outline: as §1
[5] = molecular target: T1, Human immunodeficiency virus type 1 protease; assay: (§2) Inhibitory activity of the Compound was tested against HIV protease enzyme
Outline: (§3)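 HIV-1 protease (BRU strain), microbially expressed; activity followed as hydrolysis of the octapeptide substrate VSQN-β-naphthylalanine-PIV, using a modified literature method.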

[6] = molecular target: T1, Human immunodeficiency virus type 1 protease; assay: Inhibitory activity of the Compound was tested against HIV protease enzyme.(value reported by Rich etal)
[7] = molecular target: T1, Human immunodeficiency virus type 1 protease; assay: as §2; outline: as §3; remark: listed apart in the source

| Structure (SMILES) | pIC50 [1] | other results |
| --- | --- | --- |
| CC(C)(C)NC(=O)[C@@H]1CCCN1C(=O)[C@@H](O)[C@H](Cc1ccccc1)NC(=O)[C@H](CC(N)=O)NC(=O)COc1ccc2ccccc2c1 | 8.89 | – |
| CC(C)(C)NC(=O)[C@@H]1CCCN1C(=O)[C@H](O)[C@H](Cc1ccccc1)NC(=O)[C@H](CC(N)=O)NC(=O)OCc1ccccc1 | 5.51 | – |
| CC(C)(C)NC(=O)[C@@H]1CCCN1C(=O)[C@@H](O)[C@H](Cc1ccccc1)NC(=O)[C@H](CC(N)=O)NC(=O)c1ccc2ccccc2n1 | 8.96 | pKi [2]: 9.05 |
| CC(C)(C)NC(=O)[C@@H]1CCCN1C(=O)C(=O)[C@H](Cc1ccccc1)NC(=O)[C@H](CC(N)=O)NC(=O)OCc1ccccc1 | 7.70 | – |
| CC(C)(C)OC(=O)[C@@H]1CCCN1C[C@@H](O)[C@H](Cc1ccccc1)NC(=O)OCc1ccccc1 | – | pIC50 [3]: 5.19 |
| CC(C)(C)NC(=O)[C@@H]1CCCN1C(=O)[C@@H](O)[C@H](Cc1ccccc1)NC(=O)OCc1ccccc1 | 6.34 | – |
| CC(C)(C)NC(=O)[C@@H]1CCCCN1C[C@@H](O)[C@H](Cc1ccccc1)NC(=O)[C@H](CC(N)=O)NC(=O)OCc1ccccc1 | – | pIC50 [3]: 7.74 |
| CC(C)(C)NC(=O)[C@@H]1CCCN1C(=O)C(=O)[C@H](Cc1ccccc1)NC(=O)OCc1ccccc1 | 6.22 | – |
| CC(C)(C)NC(=O)[C@@H]1CCCN1C(=O)[C@@H](O)[C@H](Cc1ccccc1)NC(=O)[C@H](CC(N)=O)NC(=O)OCc1ccccc1 | 8.13 | pKi [4]: 8.40 |
| CC(C)[C@H](NC(=O)COc1cccc2ccccc12)C(=O)N[C@@H](Cc1ccccc1)[C@H](O)C(=O)N1CCC[C@H]1C(=O)NC(C)(C)C | 8.72 | – |
| CC(C)(C)NC(=O)[C@@H]1CCCN1C(=O)[C@@H](O)[C@H](Cc1ccccc1)NC(=O)[C@H](CC(N)=O)NC(=O)COc1cccc2ccccc12 | 9.24 | pKi [4]: 9.40 |
| CC(C)(C)NC(=O)[C@@H]1C[C@@H]2CCCC[C@@H]2CN1C(=O)[C@@H](O)[C@H](Cc1ccccc1)NC(=O)[C@H](CC(N)=O)NC(=O)OCc1ccccc1 | 7.08 | – |
| CC(C)(C)NC(=O)[C@@H]1C[C@@H]2CCCC[C@@H]2CN1C(=O)[C@@H](O)[C@H](Cc1ccccc1)NC(=O)[C@H](CC(N)=O)NC(=O)c1ccc2ccccc2n1 | 7.57 | – |
| CC[C@H](C)[C@H](NC(=O)[C@@H]1CCCN1C(=O)[C@H](O)[C@H](Cc1ccccc1)NC(=O)[C@H](CC(N)=O)NC(=O)OCc1ccccc1)C(=O)N[C@H](C(=O)OC)C(C)C | 7.60 | – |
| CC(C)(C)NC(=O)[C@@H]1CC2CCCCC2CN1C[C@@H](O)[C@H](Cc1ccccc1)NC(=O)[C@H](CC(N)=O)NC(=O)OCc1ccccc1 (stereo not given in full) | – | pIC50 [3]: > 8.57 |
| CC(C)(C)OC(=O)[C@@H]1CCCN1C[C@H](O)[C@H](Cc1ccccc1)NC(=O)[C@H](CC(N)=O)NC(=O)OCc1ccccc1 | – | pIC50 [5]: 6.74; pIC50 [6]: 6.35; pIC50 [7]: 6.89 |
| CC(C)(C)NC(=O)[C@@H]1CCCCN1C(=O)[C@@H](O)[C@H](Cc1ccccc1)NC(=O)[C@H](CC(N)=O)NC(=O)OCc1ccccc1 | 7.59 | – |
| CC(C)(C)NC(=O)[C@@H]1CCCN1C[C@@H](O)[C@H](Cc1ccccc1)NC(=O)[C@H](CC(N)=O)NC(=O)OCc1ccccc1 | – | pIC50 [3]: 6.68 |
| CC[C@H](C)[C@H](NC(=O)[C@@H]1CCCN1C(=O)[C@@H](O)[C@H](Cc1ccccc1)NC(=O)[C@@H](CC(N)=O)NC(=O)OCc1ccccc1)C(=O)N[C@H](C(=O)OC)C(C)C | 8.51 | – |
| CC(C)[C@H](NC(=O)OCc1ccccc1)C(=O)N[C@@H](Cc1ccccc1)[C@H](O)C(=O)N1CCC[C@H]1C(=O)NC(C)(C)C | 8.37 | – |
